Test results taken from ChEMBL document CHEMBL1127691, “Discovery, synthesis, and bioactivity of bis(heteroaryl)piperazines. 1. A novel class of non-nucleoside HIV-1 reverse transcriptase inhibitors” (J Med Chem, 1994).

Tests used:
[1] = test system: Human immunodeficiency virus 1; test: Effective antiviral dose required to block the spread of HIV-1D34 infection in human peripheral blood mononuclear cells; assay type: functional; details: read-out: ED50 (the source's name)
Procedure, shortened: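 PBMC (1 × 10^6 cells) infected with HIV-1 D34 inoculum containing 1 ng p24, cultured at 37 °C in 5% CO2. Replication read as supernatant p24 at day 4. ED50 = 50% effective antiviral dose, estimated in some cases.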

[2] = Tested for the drug concentration required to decrease […] infected human peripheral blood mononuclear cell viability compared to uninfected controls; assay type: functional
Procedure, shortened: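 Uninfected and HIV-1 D34-infected PBMC at 37 °C, 5% CO2. Viability taken from mitogen-stimulated cell proliferation. CC50 is the concentration lowering viability relative to uninfected controls; mostly estimated.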

[3] = molecular target: Human immunodeficiency virus type 1 reverse transcriptase (Human immunodeficiency virus 1) (UniProt Q72547); test: In vitro inhibitory activity against HIV-1 reverse transcriptase at 100 uM
Procedure, shortened: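 Recombinant HIV-1 RT (p51/p66 heterodimer, 90–95% pure, 0.0274 μM) with poly(rA) 10 μg/mL and (dT)10 primer 5 μg/mL; 8 μM α-35S-dTTP, 50 mM Tris-HCl pH 8.3, 10 mM MgCl2, 60 mM NaCl, 20 mM DTT, 0.05% NP-40. 37 °C, 15 min; TCA-precipitated label counted on filters. Percent inhibition at 100 μM, mean of at least two determinations.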

MT2 [4] = test: Tested for the drug concentration required to decrease HIV-1IIIb infected MT-2 cell viability compared to uninfected controls; assay type: functional; details: Homo sapiens
Procedure, shortened: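 MT-2 cells with HIV-1 IIIb (MOI 0.001), 4-day culture. Viability by trypan blue exclusion. CC50 is the concentration lowering viability relative to uninfected controls; mostly estimated.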

MT2 [5] = test: Effective antiviral dose required to block the spread of HIV-1 IIIb infection in MT-2 cells by monitoring the formation of syncytia; assay type: functional; details: Homo sapiens, read-out: ED50 (the source's name)
Procedure, shortened: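 MT-2 cells infected with HIV-1 IIIb at MOI 0.001, held at 37 °C in 5% CO2. Syncytium formation scored 4 days post-infection, at peak cytopathic effect. ED50 is the dose giving 50% reduction in syncytia; some values were estimated, and ">" means 50% was not reached at the top concentration.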

[6] = Selective index is the ratio of inhibitory concentrations of cellular DNA polymerase alpha to HIV-1 reverse transcriptase
Procedure, shortened: (§1)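 Index = IC50 for cellular DNA polymerase α or δ divided by IC50 for HIV-1 RT. RT IC50 measured with recombinant RT and poly(rA):oligo(dT)10 template:primer.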

[7] = Selective index is the ratio of inhibitory concentrations of cellular DNA polymerase delta to HIV-1 reverse transcriptase; procedure, shortened: as §1

Row | EC50 [1] [nM] | inhibition [3] [%] | SMILES | CC50 [2] [nM] | other results
1 | 100 | 83 | CC(C)Nc1cc(F)ccc1N1CCN(C(=O)c2cc3ccccc3[nH]2)CC1 | > 10000 | –
2 | 1 | 93 | CCNc1cccnc1N1CCN(C(=O)c2cc3cc(F)ccc3[nH]2)CC1 | – | CC50 (MT2 [4]): > 27000 nM; EC50 (MT2 [5]): < 300 nM; Selectivity index [6]: 220; Selectivity index [7]: 1670
3 | ~1000 | 22 | CC(C)Nc1cc(C(F)(F)F)ccc1N1CCN(C(=O)c2cc3ccccc3[nH]2)CC1 | > 10000 | –
4 | – | 40 | CCC(=O)c1cccnc1N1CCN(C(=O)c2cc3ccccc3[nH]2)CC1 | – | –
5 | – | 0 | CC(C)Nc1ccc(N2CCN(C(=O)c3ccc4[nH]ccc4c3)CC2)nc1 | – | –
6 | – | 60 | CCCNc1cccnc1N1CCN(Cc2cc(C)c(OC)c(C)c2)CC1 | – | –
7 | > 10000 | 5 | COc1c(C)cc(C(=O)N2CCN(c3ccccn3)CC2)cc1C | > 100000 | –
8 | – | 22 | CCNc1cccnc1N1CCN(C(=O)c2c[nH]c3ccccc23)CC1 | – | –
9 | – | 7 | COc1ccc(N2CCN(C(=O)c3cc4ccccc4[nH]3)CC2)c(OC)c1 | – | –
10 | 1000 | 69 | CCNc1cccnc1N1CCN(C(=O)c2cc(C)c(OC)c(C)c2)CC1 | > 100000 | –
11 | – | 0 | CCNc1cccnc1N1CCN(C(=O)c2nc3ccccc3s2)CC1 | – | –
12 | – | 16 | CCNc1cccnc1N1CCN(C(=O)c2cc3ccccc3oc2=O)CC1 | – | –
13 | 100 | 82 | CCC(CC)Nc1cccnc1N1CCN(C(=O)c2cc3ccccc3[nH]2)CC1 | > 10000 | –
14 | – | 0 | CC(C)NCc1cccnc1N1CCN(C(=O)c2cc3ccccc3[nH]2)CC1 | – | –
15 | 100 | 78 | COc1c(C)cc(C(=O)N2CCN(c3ncccc3NC(C)C)CC2)cc1C | > 10000 | –
16 | > 10000 | 20 | Nc1cccnc1N1CCN(C(=O)c2cc3ccccc3[nH]2)CC1 | > 100000 | –
17 | ~10000 | 60 | CCNc1cccnc1N1CCN(C(=O)c2cccs2)CC1 | > 100000 | –

Row | EC50 [1] [nM] | inhibition [3] [%] | SMILES | CC50 [2] [nM] | other results
18 | 1 | 97 | COc1ccc2[nH]c(C(=O)N3CCN(c4ncccc4NC(C)C)CC3)cc2c1 | – | CC50 (MT2 [4]): > 25000 nM; EC50 (MT2 [5]): 300 nM; Selectivity index [6]: 1500; Selectivity index [7]: 8000
19 | – | 0 | CNC(=O)c1cccnc1N1CCN(C(=O)c2cc3ccccc3[nH]2)CC1 | – | –
20 | – | 87 | CC(C)Nc1ccccc1N1CCN(C(=O)c2cc3ccccc3[nH]2)CC1 | – | –
21 | 10000 | 69 | CCNc1cccnc1N1CCN(C(=O)c2nc3ccccc3[nH]2)CC1 | > 10000 | –
22 | 1000 | 84 | COc1c(C)cc(CN2CCN(c3ncccc3NC(C)C)CC2)cc1C | ~10000 | –
23 | 10 | 95 | CCC(C)Nc1cccnc1N1CCN(C(=O)c2cc3ccccc3[nH]2)CC1 (configuration not stated) | > 10000 | –
24 | – | 26 | CC(C)C(=O)c1cccnc1N1CCN(C(=O)c2cc3ccccc3[nH]2)CC1 | – | –
25 | 10 | 71 | O=C(c1cc2ccccc2[nH]1)N1CCN(c2ncccc2NCC2CC2)CC1 | > 100000 | –
26 | – | 68 | CCOC(=O)c1cccnc1N1CCN(C(=O)c2cc3ccccc3[nH]2)CC1 | – | –
27 | – | 5 | O=C(c1cc2ccccc2[nH]1)N1CCN(c2ncccc2[N+](=O)[O-])CC1 | – | –
28 | 10000 | 74 | CCNc1cccnc1N1CCN(C(=O)c2ccc3ccccc3c2)CC1 | > 10000 | –
29 | – | 0 | CCc1ccccc1N1CCN(C(=O)c2cc3ccccc3[nH]2)CC1 | – | –
30 | – | 82 | COC(=O)c1cccnc1N1CCN(C(=O)c2cc3ccccc3[nH]2)CC1 | – | –
31 | – | 58 | CC(C)(C)C(=O)c1cccnc1N1CCN(C(=O)c2cc3ccccc3[nH]2)CC1 | – | –
32 | 10000 | 37 | CCNc1cccnc1N1CCN(C(=O)c2cc3ccccc3o2)CC1 | > 10000 | –
33 | 1 | 92 | CCNc1cccnc1N1CCN(C(=O)c2cc3cc(OC)ccc3[nH]2)CC1.CS(=O)(=O)O [ATEVIRDINE SULPHATE] | – | CC50 (MT2 [4]): > 20000 nM; EC50 (MT2 [5]): < 200 nM; Selectivity index [6]: 200; Selectivity index [7]: 1500
34 | 3 | 96 | CC(C)Nc1cccnc1N1CCN(C(=O)c2cc3cc(F)ccc3[nH]2)CC1 | – | CC50 (MT2 [4]): > 26000 nM; EC50 (MT2 [5]): 300 nM; Selectivity index [6]: 810; Selectivity index [7]: 10000
